For seven molecules, outcome and AC50 results are on record in PubChem BioAssay AID588704 (Broad Institute, 2011).

Active and inactive are the calls of the source.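 Rule for the calls: active = strong luminescence drop, meaning toxicity to breast epithelial cells with E-cadherin silenced, a stem-like cancer model; inactive = the rest.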

What is called AC50 is the midpoint of the concentration-response curve, whichever way the signal moves.

Test system in the first assay: not listed separately
As to the kind of experiment: HMLE_shECad cancer stem cell-like viability inhibition, dose response, CellTiter-Glo luminescence, dry powder (AID 588704). Conditions: HMLE_shECad viability, CellTiter-Glo luminescence, 72 h. In a few lines: (§1)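 Doses: 0.010–32 µM final / System: EMT-induced HMLE_shECad cancer stem cell-like cells / Input: 1000 cells per well at seeding / Measured by: luminescent ATP assay (CellTiter-Glo) / Buffer or medium: serum-free screening medium for plating / Control set: DMSO-only wells / Repeats: duplicate / Timing: 72 h compound exposure, dosing at 24 h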
In general terms: Cellular ATP, detected with luciferase, serves as a proxy for viable cell number.
With `O=C(COc1ccc(Cl)cc1Cl)N/N=C/c1cnc[nH]1`, the result was inactive.

The next assay deals with HMLE_shECad viability, CellTiter-Glo luminescence, 72 h. Described as above.
Conditions: not given
In a few lines:
as §1
Consider `O=C(N/N=C/c1ccc[nH]1)c1cc2ccccc2o1`, for which the concentration at half-maximal activity (AC50) is 2.46 µM.
On the same count and under the same terms, the same measure for `Cc1cc(Cl)ccc1OCC(=O)N/N=C/c1ccc[nH]1`: 4.58 µM; for `O=C(COc1ccc(Cl)cc1Cl)N/N=C/c1ccc[nH]1`: 3.39 µM; for `O=C(COc1cc(Cl)ccc1Cl)N/N=C/c1ccc[nH]1`: 0.93 µM.
As to `O=C(COc1c(Cl)cc(Cl)cc1Cl)N/N=C/c1ccc[nH]1`, the half-maximal activity concentration (AC50) was 0.47 µM.
Same read-out and setting: the same measure for `CC(C)(C)c1ccc2c(c1)OC(C(=O)N/N=C/c1ccc[nH]1)CO2` (configuration not stated): 3.48 µM.
